# Assay outcomes from PubChem.
# Rows were chosen to be rich in hits. Some 11% of all compounds tested hit in one or more screens of this group.
# D1 allo mod: D1 CRE-luciferase signal change, two-sided – cell-based, HEK293 D1, dopamine EC30, D1 allosteric modulator project, primary screen. B-score at 10 µM. AID 641, 2007. dopamine EC30 potentiation; actives deviate in either direction. 5.9% of 58,000 active;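 active means luminescence count or its row- and column-corrected plate score outside the 99.7% band of the plate's sample wells, on either side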
# Htt clearance: clearance of mutant huntingtin inclusions, primary screen, imaging, HeLa Exon1htt(103Q)mCFP, confocal imaging | aggregate imaging; zero = plate's median compound well | inhibition, % at 1.5 µM | 0.42% of 47,000 active | AID 853, 2007;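 active means inhibition of aggregate fluorescence above about 70%, also judged a hit by eye on the cell image, limit read from the data, passing the limit was not always enough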;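 further: cells exposed to compound for three days before fixation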
# M1 ag: M1 muscarinic receptor agonists, primary screen, CHO-M1 cells, Fluo-4 calcium, agonist mode; 3% of 64,000 active; Fluo-4 calcium fluorescence; hits give high values; Muscarinic acetylcholine receptor M1; B-score at 10 µM; AID 626, 2007;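 active means fluorescence rise, raw or as B-score row- and column-corrected plate score, outside the 99.7% band of its plate's samples, either direction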
# SF-1 act: activators of human SF-1, primary screen, cell-based, CHO-K1, Gal4-SF-1 LBD, luciferase luminescence; Steroidogenic factor 1 (Homo sapiens), Q13285; CHO-K1 Gal4-SF-1 LBD luciferase reporter; % increase over DMSO SF-1-specific signal; activation, % at 10 µM; 1.9% of 65,000 active; AID 522, 2006;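 active means activation above the mean activation of all tested compounds plus 3 SD, cut at about 50% in these data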
#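 Material: Transient Gal4-SF-1 LBD reporter, CHO-K1 | Input: 4,000 cells/well | Dosing: One dose, 10 µM compound, 1% DMSO | Incubation: 20 h compound treatment, 37 °C | Detection: SteadyLite luciferase luminescence | Evaluation: Percent activation relative to DMSO median and mock-transfected background | Benchmarks: DMSO-treated SF-1-transfected cells as negative, DMSO-treated mock-transfected cells lacking SF-1 as background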
# RORA act: activators of orphan receptor RORA, primary screen, cell-based, luminescence; Nuclear receptor ROR-alpha (Homo sapiens), P35398; CHO-K1 Gal4-RORA LBD luciferase reporter; percent increase over mock-subtracted basal signal; activation, % at 10 µM; 1.5% of 65,000 active; AID 560, 2006;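 active means activation above the mean of all tested compounds plus 3 SD, cut at about 49% in these data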;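 further: 0% = DMSO-treated RORA cells and 100% = added signal equal to DMSO minus mock-transfected cells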
# Target sequence (P35398 whole entry, looked up, the tested form may be a part): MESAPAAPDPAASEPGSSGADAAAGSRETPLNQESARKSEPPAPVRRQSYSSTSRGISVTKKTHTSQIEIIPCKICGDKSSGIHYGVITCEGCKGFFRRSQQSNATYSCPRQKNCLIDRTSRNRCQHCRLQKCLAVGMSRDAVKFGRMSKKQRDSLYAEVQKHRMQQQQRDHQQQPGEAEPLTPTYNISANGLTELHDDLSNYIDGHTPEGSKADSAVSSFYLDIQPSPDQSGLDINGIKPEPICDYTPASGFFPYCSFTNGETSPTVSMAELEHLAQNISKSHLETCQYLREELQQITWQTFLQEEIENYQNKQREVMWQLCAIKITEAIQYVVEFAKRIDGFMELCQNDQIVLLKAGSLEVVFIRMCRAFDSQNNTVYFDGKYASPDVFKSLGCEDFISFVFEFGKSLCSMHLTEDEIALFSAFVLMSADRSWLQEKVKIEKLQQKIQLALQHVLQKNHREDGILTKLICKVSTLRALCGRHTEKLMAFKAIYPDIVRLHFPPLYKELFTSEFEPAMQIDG
# M1 antagonist: antagonists of rat M1 muscarinic receptor; Muscarinic acetylcholine receptor M1 (Rattus norvegicus), P08482; CHO-M1 cells, Fluo-4 calcium, ACh EC80 antagonist mode; hits give low values; B-score at 10 µM; 3.4% of 64,000 active; AID 628, 2007;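 active means calcium fluorescence response, raw or row-and-column corrected B-score, differing from the plate sample mean either way at a set confidence level, mostly lower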
# D1 PAM confirm: D1 receptor positive allosteric modulators, retest, confirmation, cell-based, HEK293 D1, CRE-luciferase, duplicate; shares compounds with D1 allo mod; dopamine EC30 potentiation; hits give high values; luminescence at 10 µM; 88% of 2,200 active;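 active means luminescence in either of two replicates above the same-plate mean plus 3 SD of the low-dose dopamine control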
# D1 ag no DA: D1 receptor agonism without dopamine, confirmation, mechanism study for D1 allosteric modulator project, cell-based, HEK293 D1, CRE-luciferase, secondary assay 1; shares compounds with D1 allo mod; luminescence, no dopamine; hits give high values; luminescence at 10 µM; 0.8% of 1,900 active; in the data active means luminescence above about 3900
# Isoprot counter: counter-screen for D1 modulators: isoproterenol response in HEK293 cells. 63% of 2,200 active. calls only at 10 µM. shares compounds with D1 allo mod. AID 647. HEK293 D1 CRE-luciferase, isoproterenol EC30 counter-screen;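 active means luminescence in either replicate above plate mean of wells with a partly effective reference agonist dose plus 3 SD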;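 further: isoproterenol raises cAMP through native beta-adrenoceptor Gs so signal bypasses D1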
# * hit, by the source's call; i = inactive; . = no result shown; + = active, no number.
SMILES,D1 allo mod,Htt clearance,M1 ag,SF-1 act,RORA act,M1 antagonist,D1 PAM confirm,D1 ag no DA,Isoprot counter
CCOC(=O)c1c(NC(=O)COC)sc(C(C)=O)c1C,.,-41,0.08,20,0,-0.15,.,.,.
O=C(CN1CCN(c2ccccn2)CC1)N(c1ccccc1)c1ccc2ccccc2c1,-0.22,.,-1.1,-1,12,-0.077,.,.,.
C=CCn1c(CCCNC(=O)CCC)nc2ccccc21,-0.011,.,0.15,-13,-8,1.1,.,.,.
CCOC(=O)CCn1c2nc(C)cc(C)c2c(=O)n1-c1ccccc1,2.2*,.,0.48,5,-6,0.54,5272,1496,i
CCOC(=O)c1ccc(N2C(=O)C(O)=C(C(C)=O)C2c2ccc(O)c(OC)c2)cc1 (configuration not stated),2.5*,.,-0.066,-3,20,-0.28,5200,1280,i
N#Cc1nc(N2CCCC2)nc(N2CCCC2)n1,5.6*,73*,-1.2,5,0,0.026,16648*,1396,+
Nc1cc(Cl)ccc1Oc1ccccc1,.,-22,.,-2,-17,.,.,.,.
CCc1ccc(NC(=O)c2cnn3ccccc23)cc1,.,30,.,.,.,.,.,.,.
COc1ccc(CCNS(=O)(=O)c2ccc3c(c2)OCCO3)cc1OC,5.2*,-28,-1.2,-6,6,0,11256*,1696,i
CCC(=O)Nc1cccc(NC(=O)c2cc3ccccc3o2)c1,5.1*,5,1.2,25,58*,0.063,3904*,1572,i
COc1ccc2c(Cl)c(C(=O)NCCCn3ccnc3)sc2c1Cl,.,-39,.,.,.,.,.,.,.
CCCc1[nH]nc2c1C(c1cc(OC)ccc1F)C(C#N)=C(N)O2 (configuration not stated),8.2*,6,1.2,4,-18,-1.1,9940*,.,+
COc1ccc(Cn2nnc3c(=O)[nH]c(C4CCCN(C(=O)c5ccccc5)C4)nc32)cc1 (configuration not stated),4.3*,.,0.32,10,-9,-0.052,10456*,1612,i
O=C(NCc1cccs1)C1CC(=O)N(c2ccccc2)C1 (configuration not stated),-0.75,-17,0.15,-4,-7,0.4,.,.,.
COc1ccc(/C=N/O)cc1COc1ccc(NC(C)=O)cc1,4.7*,.,-0.76,1,12,-0.0079,6740*,1564,+
O=C1Nc2ccccc2C(O)(C(=O)NCc2ccco2)N1c1ccc(Cl)c(Cl)c1 (configuration not stated),0.032,-19,-0.51,-10,22,-0.27,.,.,.
O=C(Cn1cc2c(n1)CCCCC2)NCCCN1CCOCC1,2.6*,.,-0.14,-5,-1,-0.53,5840,1452,i
O=C(Nc1sc2c(c1C(=O)NCc1cccnc1)CCCC2)c1ccco1,12*,66,-0.58,-4,-1,-0.51,17940*,1360,+
NS(=O)(=O)c1ccc(CCNC(=O)C2CCCCN2S(=O)(=O)c2ccccc2)cc1 (configuration not stated),3.5*,.,0.12,9,20,0.039,5988,1656,i
CCCCn1cc(C(C)(C)C)c(C#N)c1NC(C)=O,6*,.,-0.11,18,11,0.5,9748*,1536,+
Oc1ccc(-c2nc3cnccn3c2Nc2ccc3c(c2)OCCO3)cc1,2.8*,-9,0.5,27,53*,-1.5,9088*,1484,+
CC(=O)Nc1ccc(OCC=C(Cl)Cl)cc1,-0.77,.,0.49,0,-3,-0.61,.,.,.
O=S(=O)(Nc1ccc(-c2nc3cccnc3s2)cc1)c1cccs1,8.5*,.,-0.64,45,34,0.04,19148*,1852,+
CC(=O)NC(CCS(C)(=O)=O)C(=O)Nc1cccc(C(C)=O)c1 (configuration not stated),-0.018,.,-0.68,-20,14,0.46,.,.,.
CCOC(=O)c1sc(NC(=O)CSc2nnc(-c3ccco3)n2CC)c(C(=O)OCC)c1C,0.016,-20,-0.51,28,0,-0.065,.,.,.
SMILES,D1 allo mod,Htt clearance,M1 ag,SF-1 act,RORA act,M1 antagonist,D1 PAM confirm,D1 ag no DA,Isoprot counter
CC(C)Sc1nc2c(cnn2-c2ccc(F)cc2)c(=O)[nH]1,.,-20,-1.2,-13,-1,0.5,.,.,.
O=c1cc(CSc2nnnn2-c2ccccc2)nc2scc(-c3ccccc3)n12,0.076,.,0.22,-6,7,0.46,.,.,.
CC(CSc1nc2ccccc2s1)Cn1c(N2CCCC2)nc2c1c(=O)[nH]c(=O)n2C (configuration not stated),2.5*,.,0.017,3,-13,0.57,13288*,.,+
Cn1c(SCC(=O)N2CCCc3ccccc32)nc2cccnc21,.,-8,.,.,.,.,.,.,.
CC(Oc1ccc(Cl)cc1Cl)C(=O)Nc1cccnc1 (configuration not stated),.,14,.,.,.,.,.,.,.
Cc1ccc(NC(=O)c2cccc(OCc3c(C)noc3C)c2)c(C)c1,4.6*,.,-0.012,15,5,-0.43,5064,1592,i
Cc1nc2sc3c(c2c2nc(-c4ccco4)nn12)CCCC3,0.39,.,.,-4,2,.,.,.,.
CCOc1cc(N2CCOCC2)c(OCC)cc1NC(=O)CCS(=O)(=O)c1ccc(Cl)cc1,0.0034,.,0.85,-6,4,0.53,.,.,.
CCOC(=O)c1[nH]cnc1C(=O)Nc1ccncc1,13*,-14,0.23,-7,6,0.068,14788*,1588,+
CCCC(=O)c1ccc(N2CCN(C(=O)c3ccc(Br)cc3)CC2)c(F)c1,-0.6,.,0.038,17,-11,0.6,.,.,.
CCOC(=O)CSc1nc2cccnc2n1-c1ccc(F)cc1,22*,34,0.2,-5,5,0.027,24340*,1808,+
Nc1ncnc2c1ncn2CCOc1ccccc1,4.9*,.,-0.54,22,-9,-0.74,6344*,1408,i
Cc1cccc2cc(CN(CC3CCCO3)C(=O)c3cccnc3)c3nnnn3c12 (configuration not stated),5.5*,-54,0.76,12,-17,-0.83,15420*,.,+
c1ccc(-c2nc3c4ccccc4nc(N4CCN(c5ccccn5)CC4)n3n2)cc1,0.68,.,-0.13,-6,14,0.17,.,.,.
